Data on three molecules can be found in ChEMBL document CHEMBL1128473, “[(Biaryloxy)alkyl]isoxazoles: picornavirus inhibitors” (J Med Chem, 1995).

≈ marks a conversion by molar mass, not a printed value.

Format in all cases: functional
The test system of experiment [1] is Human rhinovirus sp. The experiment is described as follows: Concentration inhibiting 50% of the serotypes tested to 50% of the viral concentration of untreated controls following 72 hr of exposure. In a few lines: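 Tissue culture infectious dose (TCID50) assay against a panel of 10 human rhinovirus serotypes. For each serotype, the viral concentration was compared with untreated controls after 72 h of compound exposure. MIC50 is the compound concentration at which half of the serotypes tested are reduced to 50% of the untreated-control viral concentration.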

Experiment [2] has as its system Human rhinovirus sp. In words: Minimum inhibitory concentration on HRV serotype 90. Summed up:
(§1)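 Tested in a tissue culture infectious dose (TCID50) assay with 72 h compound exposure. Activity is read as the concentration that holds virus to 50% of the titer of untreated controls.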

Experiment [3] has as its system Human rhinovirus sp. The experiment is described as follows: Minimum inhibitory concentration on HRV serotype 1B.
The test system of experiment [4] is Human rhinovirus sp. In words: Minimum inhibitory concentration on HRV serotype 1A.
Experiment [5] deals with Human rhinovirus sp. The experiment is described as follows: Minimum inhibitory concentration on HRV serotype 15.
The subject of experiment [6] is Human rhinovirus sp. In words: Minimum inhibitory concentration on HRV serotype 75.
The subject of experiment [7] is Human rhinovirus sp. In words: Minimum inhibitory concentration on HRV serotype 61.
In experiment [8] the test system is Human rhinovirus sp. In words: Minimum inhibitory concentration on HRV serotype 36.
Experiment [9] deals with Human rhinovirus sp. The experiment is described as follows: Minimum inhibitory concentration on HRV serotype 92. In a few lines: as §1
The subject of experiment [10] is Human rhinovirus sp. The experiment is described as follows: Minimum inhibitory concentration on HRV serotype 81. In a few lines:
as §1

Experiment [11] has as its system Human rhinovirus sp. The experiment is described as follows: Minimum inhibitory concentration on HRV serotype 11.
Experiment [12] has as its system Human rhinovirus sp. The experiment is described as follows: Minimum inhibitory concentration on HRV serotype 2.
Experiment [13] has as its system Human rhinovirus sp. The experiment is described as follows: Minimum inhibitory concentration on HRV serotype 73.
Experiment [14] deals with Human rhinovirus sp. In words: Minimum inhibitory concentration on HRV serotype 100.
The subject of experiment [15] is Human rhinovirus sp. In words: Minimum inhibitory concentration on HRV serotype 21.
Experiment [16] concerns Human rhinovirus sp. In words: Minimum inhibitory concentration on HRV serotype 35.
In experiment [17] the test system is Human rhinovirus sp. In words: Minimum inhibitory concentration on HRV serotype 19.
Experiment [18] concerns Human rhinovirus sp. In words: Minimum inhibitory concentration on HRV serotype 24.
Experiment [19] concerns Human rhinovirus sp. In words: Minimum inhibitory concentration on HRV serotype 56.
Experiment [20] relates to Human rhinovirus sp. In words: Minimum inhibitory concentration on HRV serotype 76. Summed up: as §1
Experiment [21] relates to Human rhinovirus sp. The experiment is described as follows: Minimum inhibitory concentration on HRV serotype 44.
In experiment [22] the test system is Human rhinovirus sp. In words: Minimum inhibitory concentration on HRV serotype 40.
Experiment [23] has as its system Human rhinovirus sp. The experiment is described as follows: Minimum inhibitory concentration on HRV serotype 43.
Experiment [24] concerns Human rhinovirus sp. In words: Minimum inhibitory concentration on HRV serotype 47.
Experiment [25] has as its system Human rhinovirus sp. In words: Minimum inhibitory concentration on HRV serotype 25.
The test system of experiment [26] is Human rhinovirus sp. The experiment is described as follows: Minimum inhibitory concentration on HRV serotype 88. In a few lines: as §1
For experiment [27], the system named is Human rhinovirus sp. The experiment is described as follows: Minimum inhibitory concentration on HRV serotype 20.
In experiment [28] the test system is Human rhinovirus sp. In words: Minimum inhibitory concentration on HRV serotype 28.
The subject of experiment [29] is Human rhinovirus sp. The experiment is described as follows: Minimum inhibitory concentration on HRV serotype 57.
For experiment [30], the system named is Human rhinovirus sp. The experiment is described as follows: Minimum inhibitory concentration on HRV serotype 16.
Experiment [31] has as its system Human rhinovirus sp. The experiment is described as follows: Minimum inhibitory concentration on HRV serotype 96. In a few lines: as §1
Experiment [32] deals with Human rhinovirus sp. The experiment is described as follows: Minimum inhibitory concentration on HRV serotype 79. In a few lines: as §1
In experiment [33] the test system is Human rhinovirus sp. In words: Minimum inhibitory concentration on HRV serotype 84. Summed up: as §1
Experiment [34] concerns Human rhinovirus sp. In words: Minimum inhibitory concentration on HRV serotype 38.
Experiment [35] has as its system Human rhinovirus sp. In words: Minimum inhibitory concentration on HRV serotype 78. In a few lines: as §1
Experiment [36] concerns Human rhinovirus sp. The experiment is described as follows: Minimum inhibitory concentration on HRV serotype 64.
Experiment [37] deals with Human rhinovirus sp. The experiment is described as follows: Minimum inhibitory concentration on HRV serotype 82. Summed up:
as §1

For experiment [38], the system named is Human rhinovirus sp. The experiment is described as follows: Minimum inhibitory concentration on HRV serotype 50.
Experiment [39] deals with Human rhinovirus sp. In words: Minimum inhibitory concentration on HRV serotype 83. Summed up:
as §1

Experiment [40] deals with Human rhinovirus sp. The experiment is described as follows: Minimum inhibitory concentration on HRV serotype 39.
For experiment [41], the system named is Human rhinovirus sp. The experiment is described as follows: Minimum inhibitory concentration on HRV serotype 49.
Experiment [42] deals with Human rhinovirus sp. The experiment is described as follows: Minimum inhibitory concentration on HRV serotype T39. In a few lines:
as §1

The subject of experiment [43] is Human rhinovirus sp. In words: Minimum inhibitory concentration on HRV serotype 68.
The test system of experiment [44] is Human rhinovirus sp. In words: Minimum inhibitory concentration on HRV serotype 58.
Experiment [45] deals with Human rhinovirus sp. The experiment is described as follows: Minimum inhibitory concentration on HRV serotype 89. Summed up: as §1
The subject of experiment [46] is Human rhinovirus sp. In words: Minimum inhibitory concentration on HRV serotype 29.
The test system of experiment [47] is Human rhinovirus sp. In words: Minimum inhibitory concentration on HRV serotype 7.
Experiment [48] has as its system Human rhinovirus sp. The experiment is described as follows: Minimum inhibitory concentration on HRV serotype 66.
Experiment [49] has as its system Human rhinovirus sp. The experiment is described as follows: Minimum inhibitory concentration on HRV serotype 51.
The test system of experiment [50] is Human rhinovirus sp. In words: Minimum inhibitory concentration on HRV serotype 62.
For experiment [51], the system named is Human rhinovirus sp. In words: Minimum inhibitory concentration on HRV serotype 32.
In experiment [52] the test system is Human rhinovirus sp. In words: Minimum inhibitory concentration on HRV serotype 85. In a few lines:
as §1

Experiment [53] relates to Human rhinovirus sp. In words: Minimum inhibitory concentration on HRV serotype 30.
Experiment [54] has as its system Human rhinovirus sp. The experiment is described as follows: Minimum inhibitory concentration on HRV serotype 53.
In experiment [55] the test system is Human rhinovirus sp. The experiment is described as follows: Minimum inhibitory concentration on HRV serotype 67.
Experiment [56] relates to Human rhinovirus sp. The experiment is described as follows: Minimum inhibitory concentration on HRV serotype 9. Summed up:
as §1

Experiment [57] has as its system Human rhinovirus sp. In words: Minimum inhibitory concentration on HRV serotype 34.
For experiment [58], the system named is Human rhinovirus sp. In words: Minimum inhibitory concentration on HRV serotype 63.
Experiment [59] relates to Human rhinovirus sp. In words: Minimum inhibitory concentration on HRV serotype 22.
The test system of experiment [60] is Human rhinovirus sp. In words: Minimum inhibitory concentration on HRV serotype 33.
Experiment [61] relates to Human rhinovirus sp. In words: Minimum inhibitory concentration on HRV serotype 71.
The test system of experiment [62] is Human rhinovirus sp. The experiment is described as follows: Minimum inhibitory concentration on HRV serotype 55.
Experiment [63] concerns Human rhinovirus sp. The experiment is described as follows: Minimum inhibitory concentration on HRV serotype 80. Summed up: as §1
Experiment [64] concerns Human rhinovirus sp. The experiment is described as follows: Minimum inhibitory concentration on HRV serotype 23.
The test system of experiment [65] is Human rhinovirus sp. The experiment is described as follows: Minimum inhibitory concentration on HRV serotype 46.

With `Cc1cc(CCCOc2c(C)cc(-c3ccc(C(F)(F)F)cc3)cc2C)on1`, in experiment [1], the MIC50 is 1.7 µM (≈ 0.662 µg/mL).

`Cc1cc(CCCCCOc2c(Cl)cc(C3=NCCO3)cc2Cl)on1` [WIN-54954]: the MIC came to 0.191 µg/mL (≈ 0.498 µM) in [2]; 0.105 µg/mL (≈ 0.274 µM) in experiment [3]; 0.419 µg/mL (≈ 1.09 µM) in experiment [4]; 0.49 µg/mL (≈ 1.28 µM) in experiment [5]; 0.157 µg/mL (≈ 0.41 µM) in experiment [6]; 0.127 µg/mL (≈ 0.331 µM) in [7]. The MIC in [8] was found to be 0.073 µg/mL (≈ 0.19 µM); in experiment [9] it was 0.002 µg/mL (≈ 0.00522 µM); in [10], 0.416 µg/mL (≈ 1.09 µM); in experiment [11] it was 0.102 µg/mL (≈ 0.266 µM); in experiment [12], 0.058 µg/mL (≈ 0.151 µM); in [13], 0.242 µg/mL (≈ 0.631 µM). The MIC amounted to 0.025 µg/mL (≈ 0.0652 µM) in experiment [14]; 0.031 µg/mL (≈ 0.0809 µM) in experiment [15]; 0.036 µg/mL (≈ 0.0939 µM) in [16]; 0.178 µg/mL (≈ 0.464 µM) in [17]; 0.175 µg/mL (≈ 0.457 µM) in experiment [18]; 0.099 µg/mL (≈ 0.258 µM) in experiment [19]. Further, the MIC was 0.102 µg/mL (≈ 0.266 µM) in [20]; 0.119 µg/mL (≈ 0.31 µM) in [21]; 0.053 µg/mL (≈ 0.138 µM) in [22]; 0.283 µg/mL (≈ 0.738 µM) in experiment [23]; 0.015 µg/mL (≈ 0.0391 µM) in [24]; 0.072 µg/mL (≈ 0.188 µM) in [25]. For the same molecule, the MIC in [26] came out at 0.084 µg/mL (≈ 0.219 µM); in experiment [27] it was 0.037 µg/mL (≈ 0.0965 µM); in [28] it was 0.116 µg/mL (≈ 0.303 µM); in experiment [29], 0.156 µg/mL (≈ 0.407 µM); in experiment [30] it was 0.639 µg/mL (≈ 1.67 µM); in experiment [31], 0.091 µg/mL (≈ 0.237 µM). For the same molecule, the MIC in [32] is 0.028 µg/mL (≈ 0.0731 µM); in experiment [33], above 3 µg/mL; in experiment [34], 0.078 µg/mL (≈ 0.204 µM); in experiment [35], 0.081 µg/mL (≈ 0.211 µM); in experiment [36] it was 0.497 µg/mL (≈ 1.3 µM); in [37] it was 0.245 µg/mL (≈ 0.639 µM). Also, the MIC in experiment [38] came out at 0.47 µg/mL (≈ 1.23 µM); in experiment [39], 0.018 µg/mL (≈ 0.047 µM); in experiment [40], 0.347 µg/mL (≈ 0.905 µM); in experiment [41] it was 0.16 µg/mL (≈ 0.417 µM); in [42] it was 0.299 µg/mL (≈ 0.78 µM); in experiment [43], 0.032 µg/mL (≈ 0.0835 µM). Further, the MIC in experiment [44] was determined as 0.028 µg/mL (≈ 0.0731 µM); in [45], 0.034 µg/mL (≈ 0.0887 µM); in experiment [46], 0.295 µg/mL (≈ 0.77 µM); in experiment [47], 0.035 µg/mL (≈ 0.0913 µM); in experiment [48] it was 0.069 µg/mL (≈ 0.18 µM); in experiment [49], 0.033 µg/mL (≈ 0.0861 µM). Further, the MIC is 0.115 µg/mL (≈ 0.3 µM) in [50]; 0.269 µg/mL (≈ 0.702 µM) in experiment [51]; 0.043 µg/mL (≈ 0.112 µM) in [52]; 0.156 µg/mL (≈ 0.407 µM) in experiment [53]; 0.355 µg/mL (≈ 0.926 µM) in experiment [54]; 0.169 µg/mL (≈ 0.441 µM) in experiment [55]. In addition, the MIC in [56] was 0.187 µg/mL (≈ 0.488 µM); in experiment [57], 0.072 µg/mL (≈ 0.188 µM); in experiment [58] it was 0.101 µg/mL (≈ 0.264 µM); in [59], 0.027 µg/mL (≈ 0.0704 µM); in experiment [60] it was 0.107 µg/mL (≈ 0.279 µM); in [61] it was 0.018 µg/mL (≈ 0.047 µM). The MIC came out at 0.02 µg/mL (≈ 0.0522 µM) in [62], 0.124 µg/mL (≈ 0.324 µM) in [63], 0.451 µg/mL (≈ 1.18 µM) in experiment [64] and 0.143 µg/mL (≈ 0.373 µM) in experiment [65]. This molecule gave an MIC50 in [1] of 0.78 µM (≈ 0.299 µg/mL).

Molecule `Cc1cc(CCCOc2c(C)cc(-c3cccc(F)c3)cc2C)on1` returned an MIC50 in [1] of 0.32 µM (≈ 0.109 µg/mL).
